Screens as filed in PubChem BioAssay.
This is a sample that favours compounds with a hit; in the whole collection about 1.3% have one here.
proCasp7 act: counter-screen for procaspase-3 activators: activators of human procaspase-7 | P55210 | recombinant procaspase-7, Ac-DEVD-pNA absorbance 405 nm; D23A/D198A/D206A triple mutant, cannot self-cleave; scale: DMSO 0, 5 µM enzyme 100 | activation, % at 8.5 µM | 330,000 tested, 0.093% active | AID 463210;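 active means percent activation above the screen-wide mean plus 3 SD, cut at about 25% in these data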
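signal = Epi-absorbance of released pNA at 405 nm, two timepoints | assay system = Uncleavable procaspase-7 mutant enzyme | reagent = Ac-DEVD-pNA substrate, 400 µM as added | times = 1 h enzyme–compound preincubation and 2 h substrate reaction, both 25 °C | benchmarks = low DMSO alone, high DMSO plus 5 µM PC-7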
procasp3 activ: activates human procaspase-3; P42574; recombinant procaspase-3 D3A, Ac-DEVD-pNA absorbance 405 nm; activation, % at 8.5 µM; 330,000 tested, 0.11% active; AID 463141;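 active means activation above the mean of all tested compounds plus 3 SD, cut at about 21% in these data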;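 further: 0% = DMSO alone and 100% = DMSO wells spiked with extra 5 µM PC-3 D3A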
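Assay system: Autoprocessing-dead procaspase-3 D3A mutant enzyme; also added: Ac-DEVD-pNA; doses: one concentration, 8.5 µM nominal, 0.8% DMSO; times: 1 h compound preincubation, 2 h substrate hydrolysis at 25 °C; technique: 405 nm absorbance of p-nitroaniline, reads at 0 and 120 min; measure: % activation between DMSO and enzyme-spiked controls; repeats: single replicate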
VLA-4 inh: inhibition in a human VLA-4 binding assay; VLA-4 expressing cells, ligand binding flow cytometry; inhibition, % (about 7 µM as worked out from the volumes in the protocol); 330,000 tested, 0.2% active; AID 2557; in the data active means inhibition above about 50%
Lipid droplet: hepatic lipid droplet formation modulation | AML12 mouse hepatocytes, oleate lipid droplets, BODIPY imaging | inhibition, % at 6.5 µM | 240,000 tested, 0.4% active;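 active means lipid droplet intensity inhibited by at least 50%, with more than 500 cells counted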
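Assay system: AML12 hepatocytes (mouse); Probe or stimulus: oleic acid at 100 µM to induce lipid droplet formation; Dosing: compound at 6.5 µM only; Schedule: compound with oleate, overnight; Detection: fluorescence imaging, 20x objective, two fields per well; Measure: % inhibition of lipid droplet signal.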
JMJD2C inh: human JMJD2C demethylase inhibition; Q9H3R0; GST-JMJD2C(1-420) H3K9me3 demethylation, DELFIA europium; inhibition, % at 2.35 µM; 330,000 tested, 0.069% active; AID 2099;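 active means more than half of a compound's replicate wells show inhibition beyond 50%, single wells judged on their own value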;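 further: signal counts dimethyl H3K9 product captured on neutravidin plate; 0% = median of DMSO wells and 100% = 0.3 times that DMSO median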
GRK2 inh: blocks RNA aptamer binding to human GRK2 | 330,000 tested, 0.59% active | P25098 | inhibition of aptamer binding, % at 10 µM | bead flow cytometry, FAM-aptamer displacement from GRK2 | AID 488847;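 active means inhibition of aptamer binding above 40%, roughly 3 SD of noise, on plates passing a quality check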;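 further: median bead fluorescence of bound FAM aptamer so fluorescent compounds give negative values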
Target sequence (P25098 whole entry, looked up): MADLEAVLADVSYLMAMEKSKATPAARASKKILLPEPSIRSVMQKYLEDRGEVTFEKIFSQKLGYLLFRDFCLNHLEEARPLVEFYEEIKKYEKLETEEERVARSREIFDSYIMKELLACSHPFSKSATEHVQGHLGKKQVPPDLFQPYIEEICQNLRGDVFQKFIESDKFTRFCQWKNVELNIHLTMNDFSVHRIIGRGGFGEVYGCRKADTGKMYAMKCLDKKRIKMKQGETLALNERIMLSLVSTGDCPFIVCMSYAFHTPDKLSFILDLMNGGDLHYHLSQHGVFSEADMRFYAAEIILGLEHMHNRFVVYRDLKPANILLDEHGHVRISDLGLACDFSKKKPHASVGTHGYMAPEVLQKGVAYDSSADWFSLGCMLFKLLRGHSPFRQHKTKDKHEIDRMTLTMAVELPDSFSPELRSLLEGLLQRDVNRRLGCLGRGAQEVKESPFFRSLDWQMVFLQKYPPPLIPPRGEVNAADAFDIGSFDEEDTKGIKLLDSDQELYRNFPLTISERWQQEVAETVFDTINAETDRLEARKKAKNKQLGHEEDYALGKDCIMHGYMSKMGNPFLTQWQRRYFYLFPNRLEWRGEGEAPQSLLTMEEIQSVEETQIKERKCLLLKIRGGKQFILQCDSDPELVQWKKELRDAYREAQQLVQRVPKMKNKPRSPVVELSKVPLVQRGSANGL
GRK2 CP1: confirmation of human GRK2 inhibitors displacing RNA aptamer. shares compounds with GRK2 inh. bead-bound GRK2, FAM-aptamer displacement, flow cytometry. aptamer displacement, % at 10 µM. 2,000 tested, 4% active. AID 504451;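 active means aptamer displacement above 40%, near three times the noise of non-fluorescent compounds, on plates passing quality checks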;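 further: negative values mostly reflect intrinsic compound fluorescence rather than true enhancement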
Aptamer quench: fluorescent aptamer quenching in GRK2 counter-screen dose response. fluorescence change (kMESF span), kMESF (concentration not given with the values). AID 504521. shares compounds with GRK2 inh. Fluorescent RNA aptamer beads, flow cytometry; stronger effect = higher value. 110 tested, under 10 active;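 active means compounds whose bead fluorescence drops by more than 37 kMESF across the dose range, marking them as dye quenchers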
Aptamer quench SP: quenches fluorescent RNA aptamer, GRK2 hit artifact; fluorescence response (% of DMSO), % at 10 µM; 2,000 tested, under 10 active; Carboxyfluorescein RNA aptamer on beads, flow cytometry quenching; stronger effect = lower value; shares compounds with GRK2 inh;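 active means compounds that quench the bead-bound fluorescent RNA probe, cutting fluorescence to under half of the solvent control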;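 further: counterscreen run without GRK2 so only probe quenching by compound is measured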
GRK2 confirm 2: confirmation of human GRK2 inhibitors binding RNA aptamer site | shares compounds with GRK2 inh | bead-bound GRK2, FAM-aptamer displacement, flow cytometry | inhibition of aptamer binding, % at 10 µM | 360 tested, under 10 active | AID 504782;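 active means inhibition of aptamer binding above 40%, about triple the noise seen with nonglowing compounds, on plates passing quality control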;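 further: negative values mostly come from compounds that fluoresce themselves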
FAM quench CP2: aptamer fluorescence quenching in GRK2 counter-screen. 360 tested, under 10 active. shares compounds with GRK2 inh. fluorescence response vs DMSO, % at 10 µM. AID 588494. carboxyfluorescein RNA aptamer beads, flow cytometry quenching; stronger effect = lower value;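 active means response vs DMSO under 50%, meaning signal dropped by over half, treated as fluorescence quencher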;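 further: labelled aptamer on streptavidin beads without GRK2 as a quench counter-screen; 100% = bead fluorescence of DMSO wells and lower means quenching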
Numbers without * were called inactive; x = no result given.

SMILES	proCasp7 act	procasp3 activ	VLA-4 inh	Lipid droplet	JMJD2C inh	GRK2 inh	GRK2 CP1	Aptamer quench SP	others
CC(C)Sc1nc2c([nH]1)c(=N)ncn2Cc1ccccc1	7.4	-5.0	-2.8	-1.0	4.7	81.0*	-0.3	97.4
O=C(c1ccccc1)c1cc([N+](=O)[O-])ccc1N1CCCC1	6.2	-4.3	7.7	2.2	0.3	100.0*	x	x	GRK2 confirm 2=-3.5;FAM quench CP2=100.0
COc1cccc(CNC(=O)CN(C)S(=O)(=O)c2ccc(Br)s2)c1	6.3	1.2	3.2	1.0	-9.2	0.0	x	x
O=c1c2[nH]cnc2n(-c2cccc(F)c2)c(=O)n1Cc1ccccc1	2.9	-5.7	8.1	-4.4	19.0	4.0	x	x
O=C(Nc1ccc(Cl)cn1)C1CCN(c2ncnc3c2nc2n3CCCCC2)CC1	15.5	6.9	-0.6	-5.9	-5.4	55.0*	-4.5	106.9
CCC(CO)Oc1cc(NC(=O)c2ccc([N+](=O)[O-])cc2)c2ncn(C(C)C)c2c1 (stereo unspecified)	8.8	1.3	11.9	x	x	0.0	x	x
COc1ccc(/C=C2/CCc3ccccc3C2=O)cc1OC	2.7	2.6	1.9	-1.9	12.0	0.0	x	x
CCCC[N+](C)(C)CCC(=O)NC(C)(C)CS(=O)(=O)[O-]	10.7	-3.9	28.9	x	3.6	40.0	27.1	102.7	Aptamer quench=-236
Cc1ccc(C(=O)n2c(=S)nc3ccccn32)cc1	x	x	x	-3.5	14.6	x	x	x
Cc1cccc(OCC(=O)N(Cc2ccc(C)o2)C2CCS(=O)(=O)C2)c1 (stereo unspecified)	-11.1	-2.4	4.2	6.6	-0.6	5.0	x	x
Cc1cc([N+](=O)[O-])nn1Cc1noc(C(=O)NCCCn2ccnc2)n1	-9.8	1.9	-4.2	-17.7	1.0	0.0	x	x
O=C(Nc1cccc(-c2ccc(N3CCOCC3)nn2)c1)c1ccccc1	11.1	12.7	2.5	x	-44.5	0.0	18.9	100.0	Aptamer quench=-1.6
Cn1c(=O)c(C(=O)NNC(=O)c2cccc(Cl)c2)c(O)c2ccccc21	-4.8	2.6	-7.7	11.7	-20.7	90.0*	65.4*	141.5	Aptamer quench=-35.4
O=C(O)CCNc1ccc(NCCC(=O)O)c2c1C(=O)c1ccccc1C2=O	-3.3	-2.4	-17.3	-11.8	9.0	42.0*	31.3	90.2
COc1ccccc1CC(=O)NNC(=O)CN(C)S(=O)(=O)c1ccc(Cl)cc1	4.6	2.0	1.0	x	-3.7	1.0	x	x
COc1ccc(CC(=O)N(Cc2ccccc2)c2cccc(C)c2)cc1OC	11.6	4.3	16.6	-7.8	-12.1	100.0*	x	x	GRK2 confirm 2=4.8;FAM quench CP2=99.0
Cc1c(Cl)cccc1NC(=S)NCCc1ccc(C(F)(F)F)cc1	-6.7	0.5	10.7	-37.0	71.8	3.0	x	x
CNC(=O)c1[nH]cnc1C(=O)Nc1ccc(F)cc1	10.3	7.0	0.8	15.4	1.1	89.0*	-2.9	141.6	Aptamer quench=9.5
CCc1ccccc1NS(=O)(=O)c1ccc2[nH]cc(C(=O)NCC3CCCO3)c(=O)c2c1 (stereo unspecified)	-3.9	-11.7	6.2	-7.1	-1.5	0.0	x	x
